One may read the EC50 as the concentration at which the effect is half-maximal.

These results are taken from article PMC6516474 (Journal of the American Chemical Society, 2019).

For data set [1], the system named is HEK293T. The data set is described as follows: AlamarBlue proliferation assay, HEK293T. In kind it is cell-based. The note with it: for fold more potent than 81 and digoxin 82: EC50 comparison.
In data set [2] the test system is NIH-3T3. The data set is described as follows: AlamarBlue proliferation assay, NIH-3T3. In kind it is cell-based, mouse. As to conditions: for toxicity to NIH-3T3: growth inhibition screen at 1 and 3 µM; for toxicity against NIH-3T3: 3 µM; for EC50: read-out: EC50 NIH-3T3, NIH-3T3, inherently-insensitive line.
Data set [3] has as its system HEK293T, HeLa, Cos7, Raji, NIH-3T3. The data set is described as follows: AlamarBlue proliferation screen over a cell line panel. It is filed as cell-based. The note with it: 2 days. In a few lines: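 Panel includes Raji (human Burkitt's lymphoma, grown in suspension) and NIH-3T3 (non-transformed mouse fibroblast) alongside adherent lines. Test compounds were screened at 2 µM and 0.6 µM, and proliferation was read by AlamarBlue over 2 days. The assay was validated by comparing normalized AlamarBlue signal averages of DMSO-treated cells with those of cells given 2 µg/ml puromycin (Z′ factor calculated).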
For orientation: The colour change of resazurin is a common sign of viable cells or microbes.

For data set [4], the system named is MDA-MB-231. The data set is described as follows: Proliferation EC50, MDA-MB-231. As to conditions: for fold more potent than 79a: MDA-MB-231, EC50 comparison; for EC50: read-out: EC50 MDA-MB-231, MDA-MB-231. It is filed as cell-based, human.
Data set [5] has as its system MEFs (a mouse embryonic fibroblast line). The data set is described as follows: Toxicity against MEF. In kind it is cell-based. The note with it: 3 µM.
Data set [6] concerns RAW (a virally-transformed mouse macrophage line). The data set is described as follows: Toxicity against RAW. In kind it is cell-based.
Data set [7] has as its system HF-II-E (a hepatoma line from rat). The data set is described as follows: Toxicity against HF-II-E. It is filed as cell-based.
Data set [8] concerns U87. The data set is described as follows: Proliferation EC50, U87. It is filed as cell-based, human. The note with it: U87, EC50 comparison.
For data set [9], the system named is HEPG2. The data set is described as follows: Proliferation EC50, HEPG2. In kind it is cell-based, human. The note with it: HEPG2, EC50 comparison.
Data set [10] relates to cancer cell lines. The data set is described as follows: Broad anticancer activity over cancer cell lines. The note with it: range over cancer cell lines. It is filed as cell-based.
Data set [11] deals with γ-H2AX. The data set is described as follows: Immunofluorescence DNA-damage response, NIH-3T3. It is filed as cell-based, mouse. The note with it: NIH-3T3, 24 h; 79a 0.111 µM, 92 0.038 µM, 97 0.042 µM; mitomycin C as validation.
In data set [12] the test system is caspase-3 activation. The data set is described as follows: Immunofluorescence apoptosis, NIH-3T3. It is filed as cell-based, mouse. The note with it: NIH-3T3, 24 h; 79a 0.111 µM, 92 0.038 µM, 97 0.042 µM; mitomycin C as validation.
The test system of data set [13] is HFF1 (a human fibroblast line). The data set is described as follows: Toxicity against HFF1. It is filed as cell-based.
The subject of data set [14] is γ-H2AX. The data set is described as follows: Immunofluorescence DNA-damage response, HeLa. In kind it is cell-based, human. As to conditions: 24 h, 79a 0.015 µM, 92 0.012 µM.
Data set [15] relates to caspase-3. The data set is described as follows: Immunofluorescence apoptosis, HeLa. It is filed as cell-based, human. The note with it: 24 h, 79a 0.015 µM, 92 0.012 µM.
Where [16] appears, read: Homo sapiens, HEK-293T, 48 h, read-out: EC50 in HEK293T.
[17] abbreviates: read-out: EC50 in HEK293T, HEK293T, proliferation over 2 days, AlamarBlue.
Setting [18] is: read-out: EC50 in HEK293T cells, HEK293T, 5 most potent compounds.
Setting [19] is: Homo sapiens, HEK-293T, read-out: EC50 in HEK293T cells.

Where two headings read alike, the source gives them in different places. Starred links: 1 amine or outer side, 2 acyl side, 3 side chain; linkers in the order of their positions; H or OH if unused. Positions of bridges follow the written chain, without caps; N, C: chain ends. Non-standard residues stand in square brackets, D forms with d. Residues, ends and D or L forms follow the SMILES beside them. Chains are numbered I, II in the order given. Actinocin(9to1) = Cc1c2oc3c(C)ccc(C(=O)[*:1])c3nc-2c(C(=O)[*:2])c(N)c1=O; NMeV = CN[C@H](C(=O)O)C(C)C; Sar = CNCC(=O)O

For the molecule `C[C@]12CC[C@H](O)C[C@H]1CC[C@@H]1[C@@H]2CC[C@]2(C)[C@@H](C3=CC(=O)OC3)CC[C@]12O` [compound 80, digitoxigenin, reference compound], the EC50 in data set [1] (setting [16]) is under 1000 nM. Besides, the “toxicity to NIH-3T3” value in [2] is “none of which were toxic to NIH-3T3”.
On to `C[C@]12CC[C@H]3[C@@H](CC[C@@H]4C[C@@H](O)CC[C@@]43CO)[C@@]1(O)CC[C@@H]2C1=CC(=O)OC1` [compound 5, cannogenol], for which, in [1] (setting [17]), the EC50 is about 1000 nM. Besides, the “activity against NIH-3T3 in proliferation screen” value in data set [2] (2 µM, 2 days) is “activity against every line except NIH-3T3”. In addition, the “activity in proliferation screen” value in data set [3] (0.6 µM) is on record as “affecting most lines”; in data set [3] (2 µM), “active”.
`Cc1c2oc3c(C)ccc(C(=O)N[C@@H]4C(=O)N[C@H](C(C)C)C(=O)N5CCC[C@H]5C(=O)N(C)CC(=O)N(C)[C@@H](C(C)C)C(=O)O[C@@H]4C)c3nc-2c(C(=O)N[C@@H]2C(=O)N[C@H](C(C)C)C(=O)N3CCC[C@H]3C(=O)N(C)CC(=O)N(C)[C@@H](C(C)C)C(=O)O[C@@H]2C)c(N)c1=O` [actinomycin D] (I: T[dV]P[Sar][NMeV] / II: T[dV]P[Sar][NMeV]; ester I:1-I:C, II:1-II:C; linker I:N-II:N via Actinocin(9to1)): the EC50 in [1] (setting [16]) worked out at 2 nM.
In the case of `C[C@@H]1O[C@@H](O[C@H]2CC[C@@]3(C)[C@H](CC[C@@H]4[C@@H]3CC[C@]3(C)[C@@H](C5=CC(=O)OC5)CC[C@]43O)C2)[C@H](O)[C@H](O)[C@H]1O` [compound 97, digitoxigenin-L-α-rhamnoside], the “fold more potent than 81 and digoxin 82” value in data set [1] (HEK293T) was 2–3 fold. Also, the EC50 in data set [1] (setting [18]) is under 100 nM; in data set [2], over 3000 nM; in [4], 42 nM. For the same molecule, the “toxicity against NIH-3T3” value in [2] was “nontoxic”. Besides, the “fold more potent than 79a” value in data set [4], in data set [8] and in [9] was 3–4 fold in each case. Besides, the “toxicity against MEF” value in data set [5] was “nontoxic”. Besides, the “effect against RAW” value in [6] is “ineffective”. The “effect against HF-II-E” value in data set [7] is “ineffective”. Besides, the “concentrations of broad anticancer activity” value (from here on “concentrations”) in data set [10] is 10 to 100 nM. The “γ-H2AX upregulation (DNA-damage response)” value in [11] is on record as “did not upregulate”. Moreover, the caspase-3 activation entry in [12] was “did not upregulate”.
On to `C[C@]12C[C@@H](O)[C@H]3[C@@H](CC[C@]4(O)C[C@@H](O)C[C@@H](O)[C@]34CO)[C@@]1(O)CC[C@@H]2C1=CC(=O)OC1` [compound 1, ouabagenin], for which the EC50 in data set [1] (setting [17]) is under 1000 nM. Further, the “toxicity to NIH-3T3” value in data set [2] is “none of which were toxic to NIH-3T3”. Further, the “effect against HFF1” value in [13] is given as “effective”.
As to `C[C@@H]1O[C@@H](O[C@H]2C[C@@H](O)[C@]3(CO)[C@H]4[C@H](O)C[C@]5(C)[C@@H](C6=CC(=O)OC6)CC[C@]5(O)[C@@H]4CC[C@]3(O)C2)[C@H](O)[C@H](O)[C@H]1O` [compound 2, ouabain], the EC50 in data set [1] (setting [16]) is under 1000 nM. In addition, the “toxicity to NIH-3T3” value in [2] is given as “none of which were toxic to NIH-3T3”. Also, the “effect against HFF1” value in data set [13] is listed as “effective”.
Take `CN[C@@H]1C[C@H]2O[C@@](C)([C@@H]1OC)n1c3ccccc3c3c4c(c5c6ccccc6n2c5c31)C(=O)NC4` [Staurosporine, reference compound]: the γ-H2AX upregulation result in [14] is reported as “upregulated”. Moreover, in data set [15], the caspase-3 upregulation entry is “upregulated”.
With `C[C@H]1CCC/C=C/[C@@H]2C[C@H](O)C[C@H]2[C@H](O)/C=C/C(=O)O1` [brefeldin A], in [1] (setting [16]), the EC50 came to 200 nM.
As for `C[C@H]1O[C@@H](O[C@H]2[C@@H](O)C[C@H](O[C@H]3[C@@H](O)C[C@H](O[C@H]4CC[C@@]5(C)[C@H](CC[C@@H]6[C@@H]5CC[C@]5(C)[C@@H](C7=CC(=O)OC7)CC[C@]65O)C4)O[C@@H]3C)O[C@@H]2C)C[C@H](O)[C@@H]1O` [compound 81, digitoxin], the values for the EC50 in [1] (setting [16]) and in [1] (setting [19]) were under 1000 nM and under 100 nM, respectively. In data set [2], the “toxicity to NIH-3T3” value was “none of which were toxic to NIH-3T3”. In addition, the “effect against HFF1” value in data set [13] is listed as “effective”.
In the case of `C[C@H]1O[C@@H](O[C@H]2[C@@H](O)C[C@H](O[C@H]3[C@@H](O)C[C@H](O[C@H]4CC[C@@]5(C)[C@H](CC[C@@H]6[C@@H]5C[C@@H](O)[C@]5(C)[C@@H](C7=CC(=O)OC7)CC[C@]65O)C4)O[C@@H]3C)O[C@@H]2C)C[C@H](O)[C@@H]1O` [compound 82, digoxin], the EC50 is under 1000 nM in [1] (setting [16]) and under 100 nM in data set [1] (setting [19]). In addition, the “toxicity to NIH-3T3” value in data set [2] is “none of which were toxic to NIH-3T3”.
As for `CO[C@@]12[C@H](COC(N)=O)C3=C(C(=O)C(C)=C(N)C3=O)N1C[C@@H]1N[C@@H]12` [mitomycin C, reference compound], the EC50 in [1] (setting [16]) amounted to 4000 nM. For the same molecule, the “γ-H2AX upregulation (DNA-damage response)” value in data set [11] was “DDR-upregulation”. Further, the caspase-3 activation entry in data set [12] is “Caspase-3-uregulation only in NIH-3T3”.
`C[C@@H]1O[C@H](O[C@H]2CC[C@]3(CO)[C@H]4CC[C@]5(C)[C@@H](C6=CC(=O)OC6)CC[C@]5(O)[C@@H]4CC[C@]3(O)C2)[C@H](O)[C@H](O)[C@H]1O` [compound 92, strophanthidol-L-α-rhamnoside]: the “fold more potent than 81 and digoxin 82” value in data set [1] (HEK293T) is reported as 2–3 fold. Moreover, the values for the EC50 in data set [1] (setting [18]), in [2] and in data set [4] were under 100 nM, over 3000 nM and 38 nM, respectively. Moreover, in data set [2], the “toxicity against NIH-3T3” value is “nontoxic”. Besides, the “fold more potent than 79a” value in [4], in data set [8] and in data set [9] was 3–4 fold in each case. For the same molecule, the “toxicity against MEF” value in data set [5] was “nontoxic”. In addition, the “effect against HF-II-E” value in [7] is reported as “ineffective”. The “concentrations” value in data set [10] lay in the range of 10 to 100 nM. In [11], the “γ-H2AX upregulation (DNA-damage response)” value was “did not upregulate”. Further, the caspase-3 activation result in data set [12] is on record as “did not upregulate”. The γ-H2AX upregulation result in [14] is listed as “upregulated significantly”. For the same molecule, in [15], the caspase-3 upregulation result was “Little upregulation”.
For the molecule `C[C@@H]1O[C@@H](O[C@H]2CC[C@@]3(CO)[C@H](CC[C@@H]4[C@@H]3CC[C@]3(C)[C@@H](C5=CC(=O)OC5)CC[C@]43O)C2)[C@H](O)[C@H](O)[C@H]1O` [79a, cannogenol-L-α-rhamnoside], in data set [1] (HEK293T), the “fold more potent than 81 and digoxin 82” value is on record as 2–3 fold. Besides, the EC50 in [1] (setting [18]) is under 100 nM. Further, in data set [2], the “toxicity against NIH-3T3” value is reported as “nontoxic”, the “toxicity to NIH-3T3” value was “none of which were toxic to NIH-3T3” and the EC50 is over 3000 nM. Moreover, the EC50 in data set [4] worked out at 111 nM. In addition, the “toxicity against MEF” value in [5] is listed as “nontoxic”. For the same molecule, the “concentrations” value in data set [10] lay within 10 to 100 nM. Further, the “γ-H2AX upregulation (DNA-damage response)” value in data set [11] is on record as “did not upregulate”. Besides, the caspase-3 activation result in data set [12] is recorded as “did not upregulate”. Moreover, the γ-H2AX upregulation entry in [14] is listed as “upregulated significantly”. Besides, the caspase-3 upregulation entry in data set [15] is “Little upregulation”.
